Measured values: ChEMBL document CHEMBL1811821, “Cystic fibrosis: a new target for 4-Imidazo[2,1-b]thiazole-1,4-dihydropyridines” (J Med Chem, 2011)
Activity calls are given as the source filed them. No cut-off for these calls is given here.

Key:
[1] = test system: Cystic fibrosis transmembrane conductance regulator (Homo sapiens), P13569 [F508del]; experiment: Activity at CFTR F508 deletion mutant expressed in forskolin-stimulated FRT cells assessed as maximal increase in iodine influx measured as YFP quenching rate at 0.2 uM after 24 hrs by fluorescence assay; format: cell-based
How it was run: (§1)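 ΔF508-CFTR and halide-sensitive YFP coexpressed in FRT cells, held at 27 °C for 24 h for rescue, then stimulated 30–40 min with 20 μM forskolin with or without compound at 0.2, 2 and 20 μM. Fluorescence read before and after I– addition (100 mM final). Normalized decay fitted exponentially for maximal quenching rate; dose–response fitted with Hill equation for potency and maximal effect. Three independent determinations.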

[2] = test system: Cystic fibrosis transmembrane conductance regulator (Homo sapiens), P13569 [F508del]; experiment: Activity at CFTR F508 deletion mutant expressed in forskolin-stimulated FRT cells assessed as maximal increase in iodine influx measured as YFP quenching rate after 24 hrs by fluorescence assay; format: cell-based; how it was run: as §1
[3] = Binding affinity to CFTR F508 deletion mutant expressed in forskolin-stimulated FRT cells assessed as increase in iodine influx measured as YFP quenching rate after 24 hrs by fluorescence assay; format: cell-based; how it was run: as §1
[4] = Negative ionotropic activity in potassium depolarized guinea pig longitudinal smooth muscle assessed as inhibition of calcium-induced contraction; format: functional, Cavia porcellus
[5] = test system: Cystic fibrosis transmembrane conductance regulator (Homo sapiens), P13569 [F508del]; experiment: Activity at CFTR F508 deletion mutant expressed in forskolin-stimulated FRT cells assessed as maximal increase in iodine influx measured as YFP quenching rate up to 20 uM after 24 hrs by fluorescence assay; format: cell-based; how it was run: as §1
[6] = Bronchodilatory activity in guinea pig trachea assessed as inhibition of carbachol-induced contraction at 10^-5 M; format: functional; settings: Cavia porcellus
[7] = organism: Cavia porcellus; experiment: Negative ionotropic activity in potassium depolarized guinea pig longitudinal smooth muscle assessed as inhibition of calcium-induced contraction at 10^-5 M; format: functional
[8] = Negative ionotropic activity against potassium-induced contraction in guinea pig left atrium assessed as decrease in developed tension; settings: Cavia porcellus, Cardiac atrium
[9] = Negative ionotropic activity against potassium-induced contraction in guinea pig left atrium assessed as […] at 10^-4 M relative to control; format: functional; settings: Cavia porcellus, Cardiac atrium
How it was run: (§2)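 Isolated guinea pig left atrium paced at 1 Hz. Drugs added cumulatively. Negative inotropic effect expressed as percent change from control, n = 5–6. […] Student's t-test against control at each concentration, P < 0.05. Mean ± SEM.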

[10] = Negative chronotropic activity against potassium-induced contraction in guinea pig right atrium assessed as decrease atrial rate at 10^-4 M relative to control; format: functional; settings: Cavia porcellus, Cardiac atrium
How it was run: (§3)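 Spontaneously beating isolated guinea pig right atrium, pretreatment rate 165–190 beats/min. Drugs added cumulatively. Decrease in atrial rate expressed as percent change from control, n = 7–8. […] Control versus treated tested at each concentration by Student's t-test, P < 0.05. Mean ± SEM.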

[11] = Negative chronotropic activity against potassium-induced contraction in guinea pig right atrium assessed as decrease atrial rate; format: functional, tissue-based; settings: Cavia porcellus, Cardiac atrium; how it was run: as §3
[12] = organism: Cavia porcellus; experiment: Negative ionotropic activity in potassium depolarized guinea pig longitudinal smooth muscle assessed as inhibition of calcium-induced contraction at 10^-6 M; format: functional
[13] = test system: Aorta; experiment: Vasorelaxant activity in potassium depolarized guinea pig aortic strip assessed as inhibition of calcium-induced contraction at 10^-4 M; format: functional; settings: Cavia porcellus
How it was run: (§4)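 Guinea pig aortic strips depolarized with 80 mM K+, with cumulative drug addition. Relaxation given as mean ± SEM. […] Student's t-test against control, P < 0.05.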

[14] = Ratio EC50 for negative chronotropic activity against potassium-induced contraction in guinea pig right atrium to EC50 for negative […] activity against potassium-induced contraction in guinea pig left atrium; format: functional, Cavia porcellus, Cardiac atrium
[15] = Negative ionotropic activity against potassium-induced contraction in guinea pig left atrium assessed as […] at 10^-6 M relative to control; format: functional; settings: Cavia porcellus, Cardiac atrium; how it was run: as §2
[16] = test system: Aorta; experiment: Vasorelaxant activity in potassium depolarized guinea pig aortic strip assessed as inhibition of calcium-induced contraction at 10^-5 M; format: functional; settings: Cavia porcellus; how it was run: as §4
[17] = Negative chronotropic activity against potassium-induced contraction in guinea pig right atrium assessed as decrease atrial rate at 10^-5 M relative to control; format: functional; settings: Cavia porcellus, Cardiac atrium; how it was run: as §3
[18] = Bronchodilatory activity in guinea pig trachea assessed as inhibition of carbachol-induced contraction; format: functional, tissue-based, Cavia porcellus
[19] = Bronchodilatory activity in guinea pig trachea assessed as inhibition of carbachol-induced contraction at 10^-4 M; format: functional; settings: Cavia porcellus
[20] = Ratio EC50 for nifedipine to compound for negative […] activity against potassium-induced contraction in left atrium of guinea pig; format: functional, Cavia porcellus, Cardiac atrium
[21] = organism: Cavia porcellus; experiment: Negative ionotropic activity in potassium depolarized guinea pig longitudinal smooth muscle assessed as inhibition of calcium-induced contraction at 5 X 10^-5 M; format: functional
[22] = Negative ionotropic activity against potassium-induced contraction in guinea pig left atrium assessed as […] at 10^-7 M relative to control; format: functional; settings: Cavia porcellus, Cardiac atrium; how it was run: as §2
[23] = Negative chronotropic activity against potassium-induced contraction in guinea pig right atrium assessed as decrease atrial rate at 5 X 10^-6 M relative to control; format: functional; settings: Cavia porcellus, Cardiac atrium; how it was run: as §3
[24] = organism: Cavia porcellus; experiment: Negative ionotropic activity in potassium depolarized guinea pig longitudinal smooth muscle assessed as inhibition of calcium-induced contraction at 5 X 10^-7 M; format: functional
[25] = Negative chronotropic activity against potassium-induced contraction in guinea pig right atrium assessed as decrease atrial rate at 10^-6 M relative to control; format: functional; settings: Cavia porcellus, Cardiac atrium; how it was run: as §3
[26] = Negative ionotropic activity against potassium-induced contraction in guinea pig left atrium assessed as […] at 5 X 10^-6 M relative to control; format: functional; settings: Cavia porcellus, Cardiac atrium; how it was run: as §2
[27] = organism: Cavia porcellus; experiment: Negative ionotropic activity in potassium depolarized guinea pig longitudinal smooth muscle assessed as inhibition of calcium-induced contraction at 5 X 10^-8 M; format: functional
[28] = Negative ionotropic activity against potassium-induced contraction in guinea pig left atrium assessed as […] at 10^-5 M relative to control; format: functional; settings: Cavia porcellus, Cardiac atrium; how it was run: as §2
[29] = test system: Aorta; experiment: Vasorelaxant activity in potassium depolarized guinea pig aortic strip assessed as inhibition of calcium-induced contraction at 10^-6 M; format: functional; settings: Cavia porcellus; how it was run: as §4
[30] = Bronchodilatory activity in guinea pig trachea assessed as inhibition of carbachol-induced contraction at 10^-7 M; format: functional; settings: Cavia porcellus

Chain of Cystic fibrosis transmembrane conductance regulator (Homo sapiens), P13569 [F508del] (P13569 as listed by the source): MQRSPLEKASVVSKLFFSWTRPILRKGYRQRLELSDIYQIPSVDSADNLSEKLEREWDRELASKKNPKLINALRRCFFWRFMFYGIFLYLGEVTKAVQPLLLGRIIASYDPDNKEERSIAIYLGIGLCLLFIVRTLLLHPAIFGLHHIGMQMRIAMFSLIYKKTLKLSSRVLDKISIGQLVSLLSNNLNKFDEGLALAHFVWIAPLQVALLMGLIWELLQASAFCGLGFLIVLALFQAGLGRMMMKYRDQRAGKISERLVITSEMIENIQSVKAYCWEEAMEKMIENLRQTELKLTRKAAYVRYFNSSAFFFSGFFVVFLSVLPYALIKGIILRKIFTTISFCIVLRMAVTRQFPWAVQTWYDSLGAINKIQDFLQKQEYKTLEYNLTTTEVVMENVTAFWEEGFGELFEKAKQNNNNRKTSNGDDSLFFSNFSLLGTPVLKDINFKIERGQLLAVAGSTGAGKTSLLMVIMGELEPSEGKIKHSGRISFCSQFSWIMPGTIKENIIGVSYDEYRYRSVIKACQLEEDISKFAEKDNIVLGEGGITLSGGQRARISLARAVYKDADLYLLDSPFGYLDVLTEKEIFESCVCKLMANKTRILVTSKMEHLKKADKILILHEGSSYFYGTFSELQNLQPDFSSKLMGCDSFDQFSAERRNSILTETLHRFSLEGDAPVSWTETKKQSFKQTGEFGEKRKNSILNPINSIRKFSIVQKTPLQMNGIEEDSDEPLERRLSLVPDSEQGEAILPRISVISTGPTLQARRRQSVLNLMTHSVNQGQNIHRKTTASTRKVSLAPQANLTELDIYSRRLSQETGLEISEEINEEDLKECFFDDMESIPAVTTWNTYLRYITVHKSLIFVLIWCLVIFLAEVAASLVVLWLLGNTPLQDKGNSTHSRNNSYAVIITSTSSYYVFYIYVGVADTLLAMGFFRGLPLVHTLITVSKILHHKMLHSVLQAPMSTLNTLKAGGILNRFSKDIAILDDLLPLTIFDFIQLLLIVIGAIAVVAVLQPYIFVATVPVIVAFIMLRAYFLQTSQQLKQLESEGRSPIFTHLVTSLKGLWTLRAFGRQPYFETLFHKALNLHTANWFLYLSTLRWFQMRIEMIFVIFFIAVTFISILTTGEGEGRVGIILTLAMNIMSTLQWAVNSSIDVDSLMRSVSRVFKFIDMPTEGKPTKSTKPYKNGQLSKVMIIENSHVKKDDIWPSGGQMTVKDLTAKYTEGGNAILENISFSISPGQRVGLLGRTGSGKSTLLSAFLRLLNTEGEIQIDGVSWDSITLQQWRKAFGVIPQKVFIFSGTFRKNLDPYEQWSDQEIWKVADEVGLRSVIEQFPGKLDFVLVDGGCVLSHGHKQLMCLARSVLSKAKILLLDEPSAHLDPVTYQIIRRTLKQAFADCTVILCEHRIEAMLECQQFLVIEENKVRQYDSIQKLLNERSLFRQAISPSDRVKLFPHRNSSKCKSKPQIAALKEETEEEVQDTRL

Activity [1] | Emax [2] [ms-1] | IC50 [4] [nM] | Activity [5] | Compound | Kd [3] [nM] | other results
inactive | 60 | – | – | COC(=O)C1=C(C)NC(C)=C(C(=O)OC)C1c1c(-c2cccc(OC)c2)nc2sccn12 | 34200 | –
inactive | – | 8830 | inactive | COC(=O)C1=C(C)NC(C)=C(C(=O)OC)C1c1c(C)nc2sc(C)cn12 | – | inhibition at 10 µM [6]: 27%; inhibition [7]: 70%
inactive | – | 260 | inactive | COC(=O)C1=C(C)NC(C)=C(C(=O)OC)C1c1c(-c2ccccc2)nc2n1CCS2 | – | EC50 [8]: 390 nM; inhibition at 100 µM [9]: 78%; inhibition at 100 µM [10]: 90%; EC50 [11]: 8630 nM; inhibition [12]: 80%; inhibition at 100 µM [13]: 46%; Ratio EC50 [14]: 22
inactive | – | 450 | inactive | COC(=O)C1=C(C)NC(C)=C(C(=O)OC)C1c1c(-c2ccc(OC)c(OC)c2)nc2sccn12 | – | inhibition [12]: 90%
inactive | – | – | inactive | COC(=O)C1=C(C)NC(C)=C(C(=O)OC)C1c1c(-c2c(OC)ccc(OC)c2[N+](=O)[O-])nc2sccn12 | – | –
– | 59 | 940 | – | C=CCOC(=O)C1=C(C)NC(C)=C(C(=O)OCC=C)C1/C=C/c1ccccc1OC | 400 | EC50 [8]: 34 nM; inhibition at 10 µM [6]: 29%; inhibition at 1 µM [15]: 83%; inhibition at 10 µM [16]: 1%; inhibition [7]: 68%; inhibition at 10 µM [17]: 6%
inactive | – | – | inactive | COC(=O)C1=C(C)NC(C)=C(C(=O)OC)C1c1c(-c2cc(OC)c(OC)c(OC)c2)nc2sc(Cl)cn12 | – | –
inactive | – | 2160 | inactive | CCc1cn2c(C3C(C(=O)OC)=C(C)NC(C)=C3C(=O)OC)c(-c3cc(OC)ccc3OC)nc2s1 | – | inhibition [7]: 92%
inactive | 60 | 680 | – | COC(=O)C1=C(C)NC(C)=C(C(=O)OC)C1c1c(Cl)nc2sc(Cl)cn12 | 6800 | IC50 [18]: 3660 nM; inhibition [12]: 60%; inhibition at 100 µM [19]: 87%; Ratio EC50 [20]: 2.6
inactive | – | 860 | inactive | COC(=O)C1=C(C)NC(C)=C(C(=O)OC)C1c1c(-c2ccccc2OC)nc2sccn12 | – | –
inactive | – | 4890 | inactive | COC(=O)C1=C(C)NC(C)=C(C(=O)OC)C1c1c(-c2cc(OC)ccc2OC)nc2sc(C)cn12 | – | inhibition [7]: 74%
inactive | – | 1140 | inactive | COC(=O)C1=C(C)NC(C)=C(C(=O)OC)C1c1c(-c2cc(OC)ccc2OC)nc2sc(Cl)cn12 | – | inhibition [21]: 91%
inactive | 60 | 510 | – | COC(=O)C1=C(C)NC(C)=C(C(=O)OC)C1c1c(Cl)nc2scc(C)n12 | 21400 | Ratio EC50 [20]: 2.6
inactive | – | – | inactive | COC(=O)C1=C(C)NC(C)=C(C(=O)OC)C1c1c(Cl)nc2sc(C)cn12 | – | –
inactive | 60 | 57 | – | CCOC(=O)C1=C(C)NC(C)=C(C(=O)OCC)C1c1c(Cl)nc2sc(C)cn12 | 8400 | EC50 [8]: 31 nM; inhibition at 0.1 µM [22]: 56%; inhibition at 5 µM [23]: 36%; IC50 [18]: 2340 nM; inhibition at 100 µM [13]: 8%
inactive | – | 11400 | inactive | COC(=O)C1=C(C)NC(C)=C(C(=O)OC)C1c1c(-c2cc(OC)c(OC)cc2[N+](=O)[O-])nc2sccn12 | – | inhibition [21]: 86%; Ratio EC50 [14]: 9
inactive | – | – | inactive | COC(=O)C1=C(C)NC(C)=C(C(=O)OC)C1c1c(-c2ccccc2OC(F)(F)F)nc2sccn12 | – | inhibition at 10 µM [6]: 47%
inactive | 60 | 550 | – | COC(=O)C1=C(C)NC(C)=C(C(=O)OC)C1c1c(C)nc2sc(Cl)cn12 | 42900 | Ratio EC50 [20]: 2.6
inactive | 46 | 38 | – | CCOC(=O)C1=C(C)NC(C)=C(C(=O)OCC)C1c1c(-c2ccc(Cl)c(Cl)c2Cl)nc2sccn12 | 3200 | EC50 [8]: 430 nM; EC50 [11]: 610 nM; inhibition [12]: 77%; inhibition at 100 µM [13]: 17%; inhibition at 10 µM [6]: 40%; inhibition at 1 µM [15]: 90%; inhibition at 10 µM [17]: 92%
inactive | – | 74 | inactive | COC(=O)C1=C(C)NC(C)=C(C(=O)OC)C1c1c(-c2cc(OC)c([N+](=O)[O-])cc2OC)nc2sc(Cl)cn12 | – | inhibition [24]: 92%; inhibition at 100 µM [19]: 35%
inactive | – | 320 | inactive | C=CCOC(=O)C1=C(C)NC(C)=C(C(=O)OCC=C)C1c1c(-c2cc(OC)ccc2OC)nc2sccn12 | – | EC50 [8]: 340 nM; inhibition at 1 µM [25]: 32%; inhibition at 100 µM [13]: 31%; inhibition at 5 µM [26]: 81%
inactive | 60 | 320 | – | COC(=O)C1=C(C)NC(C)=C(C(=O)OC)C1c1c(Cl)nc2sc(C)c(C)n12 | 10900 | inhibition [12]: 78%
inactive | 64 | 18 | – | COC(=O)C1=C(C)NC(C)=C(C(=O)OC)C1c1c(-c2cccc(OC(F)(F)F)c2)nc2sccn12 | 1400 | inhibition [27]: 76%; IC50 [18]: 58 nM
inactive | 60 | 250 | – | CCOC(=O)C1=C(C)NC(C)=C(C(=O)OCC)C1c1c(-c2ccccc2)nc2sc(C)cn12 | 14800 | EC50 [11]: 7150 nM; inhibition [12]: 83%; inhibition at 10 µM [16]: 5%; inhibition at 10 µM [28]: 44%; inhibition at 10 µM [17]: 84%
– | 62 | 230 | – | CCOC(=O)C1=C(C)NC(C)=C(C(=O)OCC)C1c1cccc(Oc2ccccc2)c1 | 370 | EC50 [8]: 29 nM; inhibition at 5 µM [23]: 38%; inhibition at 10 µM [6]: 30%; inhibition at 1 µM [15]: 80%; inhibition at 10 µM [16]: 17%; inhibition [7]: 83%
inactive | 60 | 5.3 | – | C=CCOC(=O)C1=C(C)NC(C)=C(C(=O)OCC=C)C1c1c(-c2ccc(OC(F)(F)F)cc2)nc2sccn12 | 4800 | EC50 [8]: 730 nM; inhibition [27]: 90%; inhibition at 100 µM [9]: 88%; inhibition at 100 µM [10]: 77%; EC50 [11]: 1970 nM; inhibition at 10 µM [6]: 38%; inhibition at 1 µM [29]: 31%
inactive | 60 | 95 | – | COC(=O)C1=C(C)NC(C)=C(C(=O)OC)C1c1c(C(F)(F)F)nc2sc(C)cn12 | 12000 | IC50 [18]: 31 nM; inhibition at 0.1 µM [30]: 64%; inhibition [12]: 92%
